Assay results: ChEMBL document CHEMBL1151428, “Capability of 11 antipneumococcal antibiotics to select for resistance by multistep and single-step methodologies” (2007)
≈ marks a conversion by molar mass, not a printed value.

How the values were obtained:
Assay type in all cases: functional
[1] = tested on: Streptococcus pneumoniae; experiment: Antimicrobial activity against drug-resistant Streptococcus pneumoniae isolate 24 after 50 passages by multi-step resistance selection technique
Summary of the method: (§1)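 Daily serial passage in subinhibitory drug levels in 1 ml cation-adjusted Mueller-Hinton broth with 5% lysed horse blood; fresh broth for tigecycline. Each day, 10 μl were taken from the tube one to two dilutions below the MIC whose turbidity matched the growth control, and used to set the next MIC. MIC by macrodilution.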

[2] = tested on: Streptococcus pneumoniae; experiment: Antimicrobial activity against drug-resistant Streptococcus pneumoniae isolate 1635 after 49 passages with clarithromycin measured after 10 antibiotic-free subculture by multi-step resistance selection technique
[3] = tested on: Streptococcus pneumoniae; experiment: Antimicrobial activity against drug-resistant Streptococcus pneumoniae isolate 1635 after 50 passages by multi-step resistance selection technique; summary of the method: as §1
[4] = tested on: Streptococcus pneumoniae; experiment: Antimicrobial activity against drug-resistant Streptococcus pneumoniae isolate 1635 by NCCLS M7-A7 method
[5] = tested on: Streptococcus pneumoniae; experiment: Antimicrobial activity against drug-resistant Streptococcus pneumoniae isolate 3243 after 20 passages with moxifloxacin measured after 10 antibiotic-free subculture by multi-step resistance selection technique
Summary of the method: (§2)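 Mutants selected by daily broth passage in subinhibitory drug in cation-adjusted Mueller-Hinton broth with 5% lysed horse blood. Stability was tested by 10 daily passages on blood agar without antibiotic, then macrodilution MIC.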

[6] = tested on: Streptococcus pneumoniae; experiment: Antimicrobial activity against drug-resistant Streptococcus pneumoniae isolate 3243 after 33 passages with azithromycin measured after 10 antibiotic-free subculture by multi-step resistance selection technique; summary of the method: as §2
[7] = tested on: Streptococcus pneumoniae; experiment: Antimicrobial activity against drug-resistant Streptococcus pneumoniae isolate 3243 after 29 passages with Telithromycin measured after 10 antibiotic-free subculture by multi-step resistance selection technique; summary of the method: as §2
[8] = tested on: Streptococcus pneumoniae; experiment: Antimicrobial activity against drug-resistant Streptococcus pneumoniae isolate 3243 by NCCLS M7-A7 method
[9] = tested on: Streptococcus pneumoniae; experiment: Antimicrobial activity against drug-resistant Streptococcus pneumoniae isolate 3676 after 50 passages with moxifloxacin measured after 10 antibiotic-free subculture by multi-step resistance selection technique
[10] = tested on: Streptococcus pneumoniae; experiment: Antimicrobial activity against drug-resistant Streptococcus pneumoniae isolate 3274 after 50 passages by multi-step resistance selection technique; summary of the method: as §1
[11] = tested on: Streptococcus pneumoniae; experiment: Antimicrobial activity against drug-resistant Streptococcus pneumoniae isolate 3274 by NCCLS M7-A7 method
[12] = tested on: Streptococcus pneumoniae; experiment: Antimicrobial activity against drug-resistant Streptococcus pneumoniae isolate 2527 after 14 passages with gemifloxacin measured after 10 antibiotic-free subculture by multi-step resistance selection technique; summary of the method: as §2
[13] = tested on: Streptococcus pneumoniae; experiment: Antimicrobial activity against drug-resistant Streptococcus pneumoniae isolate 2527 after 20 passages with azithromycin measured after 10 antibiotic-free subculture by multi-step resistance selection technique; summary of the method: as §2
[14] = tested on: Streptococcus pneumoniae; experiment: Antimicrobial activity against drug-resistant Streptococcus pneumoniae isolate 2527 by NCCLS M7-A7 method
[15] = tested on: Streptococcus pneumoniae; experiment: Antimicrobial activity against drug-resistant Streptococcus pneumoniae isolate 3665 after 50 passages by multi-step resistance selection technique
Summary of the method: (§3)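 Daily serial passage in broth at subinhibitory drug levels: 1 ml cation-adjusted Mueller-Hinton broth with 5% lysed horse blood; fresh broth for tigecycline. Each day 10 μl inoculum taken from the tube one to two dilutions below MIC matching growth-control turbidity, used to set next MIC. Continued until ≥8-fold MIC rise, minimum 14, maximum 50 passages; MIC read by macrodilution.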

[16] = tested on: Streptococcus pneumoniae; experiment: Antimicrobial activity against drug-resistant Streptococcus pneumoniae isolate 3665 by NCCLS M7-A7 method
[17] = tested on: Streptococcus pneumoniae; experiment: Antimicrobial activity against drug-resistant Streptococcus pneumoniae isolate 1077 after 15 passages with Telithromycin measured after 10 antibiotic-free subculture by multi-step resistance selection technique; summary of the method: as §2
[18] = tested on: Streptococcus pneumoniae; experiment: Antimicrobial activity against drug-resistant Streptococcus pneumoniae isolate 1076 after 35 passages with moxifloxacin measured after 10 antibiotic-free subculture by multi-step resistance selection technique; summary of the method: as §2
[19] = tested on: Streptococcus pneumoniae; experiment: Antimicrobial activity against drug-resistant Streptococcus pneumoniae isolate 1076 after 14 passages with Telithromycin measured after 10 antibiotic-free subculture by multi-step resistance selection technique; summary of the method: as §2
[20] = tested on: Streptococcus pneumoniae; experiment: Antimicrobial activity against drug-resistant Streptococcus pneumoniae isolate 1076 by NCCLS M7-A7 method
[21] = tested on: Streptococcus pneumoniae; experiment: Antimicrobial activity against drug-resistant Streptococcus pneumoniae isolate 1076 after 50 passages by multi-step resistance selection technique
Summary of the method: (§4)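 Daily serial passage in subinhibitory drug levels in 1 ml cation-adjusted Mueller-Hinton broth with 5% lysed horse blood; fresh broth for tigecycline. Each day, 10 μl were taken from the tube one to two dilutions below the MIC whose turbidity matched the growth control, and used to set the next MIC. […] MIC by macrodilution.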

[22] = tested on: Streptococcus pneumoniae; experiment: Antimicrobial activity against drug-resistant Streptococcus pneumoniae isolate 3009 after 19 passages with moxifloxacin measured after 10 antibiotic-free subculture by multi-step resistance selection technique; summary of the method: as §2
[23] = tested on: Streptococcus pneumoniae; experiment: Antimicrobial activity against drug-resistant Streptococcus pneumoniae isolate 3009 after 21 passages with gemifloxacin measured after 10 antibiotic-free subculture by multi-step resistance selection technique; summary of the method: as §2
[24] = tested on: Streptococcus pneumoniae; experiment: Antimicrobial activity against drug-resistant Streptococcus pneumoniae isolate 3009 after 25 passages with clarithromycin measured after 10 antibiotic-free subculture by multi-step resistance selection technique
[25] = tested on: Streptococcus pneumoniae; experiment: Antimicrobial activity against drug-resistant Streptococcus pneumoniae isolate 3009 by NCCLS M7-A7 method
[26] = tested on: Streptococcus pneumoniae; experiment: Antimicrobial activity against drug-resistant Streptococcus pneumoniae isolate 37 by NCCLS M7-A7 method
[27] = tested on: Streptococcus pneumoniae; experiment: Antimicrobial activity against drug-resistant Streptococcus pneumoniae isolate 37 after 50 passages by multi-step resistance selection technique
Summary of the method: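 Daily serial passage in broth at subinhibitory drug levels: 1 ml cation-adjusted Mueller-Hinton broth with 5% lysed horse blood; fresh broth for tigecycline. Each day 10 μl inoculum taken from the tube one to two dilutions below MIC matching growth-control turbidity, used to set next MIC.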

[28] = tested on: Streptococcus pneumoniae; experiment: Antimicrobial activity against drug-resistant Streptococcus pneumoniae isolate 37 after 14 passages with Telithromycin measured after 10 antibiotic-free subculture by multi-step resistance selection technique
[29] = tested on: Streptococcus pneumoniae; experiment: Antimicrobial activity against drug-resistant Streptococcus pneumoniae isolate 3413 by NCCLS M7-A7 method
[30] = tested on: Streptococcus pneumoniae; experiment: Antimicrobial activity against drug-resistant Streptococcus pneumoniae isolate 3413 after 50 passages by multi-step resistance selection technique; summary of the method: as §1
[31] = tested on: Streptococcus pneumoniae; experiment: Antimicrobial activity against drug-resistant Streptococcus pneumoniae isolate 3413 after 30 passages with Telithromycin measured after 10 antibiotic-free subculture by multi-step resistance selection technique; summary of the method: as §2
[32] = tested on: Streptococcus pneumoniae; experiment: Antimicrobial activity against drug-resistant Streptococcus pneumoniae isolate 3676 after 44 passages with clarithromycin measured after 10 antibiotic-free subculture by multi-step resistance selection technique
[33] = tested on: Streptococcus pneumoniae; experiment: Antimicrobial activity against drug-resistant Streptococcus pneumoniae isolate 3676 after 50 passages by multi-step resistance selection technique; summary of the method: as §3
[34] = tested on: Streptococcus pneumoniae; experiment: Antimicrobial activity against drug-resistant Streptococcus pneumoniae isolate 3665 after 38 passages with moxifloxacin measured after 10 antibiotic-free subculture by multi-step resistance selection technique
[35] = tested on: Streptococcus pneumoniae; experiment: Antimicrobial activity against drug-resistant Streptococcus pneumoniae isolate 3665 after 26 passages with clarithromycin measured after 10 antibiotic-free subculture by multi-step resistance selection technique
[36] = tested on: Streptococcus pneumoniae; experiment: Antimicrobial activity against drug-resistant Streptococcus pneumoniae isolate 3665 after 14 passages with Telithromycin measured after 10 antibiotic-free subculture by multi-step resistance selection technique
[37] = tested on: Streptococcus pneumoniae; experiment: Antimicrobial activity against drug-resistant Streptococcus pneumoniae isolate 2527 after 50 passages by multi-step resistance selection technique; summary of the method: as §4
[38] = tested on: Streptococcus pneumoniae; experiment: Antimicrobial activity against drug-resistant Streptococcus pneumoniae isolate 3009 after 50 passages by multi-step resistance selection technique; summary of the method: as §4

Compound | MIC [2] [µg/mL] | MIC [3] [µg/mL] | MIC [4] [µg/mL] | MIC [5] [µg/mL] | MIC [6] [µg/mL] | MIC [7] [µg/mL] | MIC [8] [µg/mL] | MIC [9] [µg/mL] | MIC [11] [µg/mL] | MIC [12] [µg/mL] | MIC [13] [µg/mL] | MIC [14] [µg/mL] | MIC [16] [µg/mL] | MIC [17] [µg/mL] | MIC [18] [µg/mL] | MIC [19] [µg/mL] | MIC [20] [µg/mL] | MIC [22] [µg/mL] | MIC [23] [µg/mL] | MIC [24] [µg/mL] | also measured
CO/N=C1\CN(c2nc3c(cc2F)c(=O)c(C(=O)O)cn3C2CC2)CC1CN (configuration not stated) [GEMIFLOXACIN] | 0.03 (≈ 0.077 µM) | 0.06 (≈ 0.154 µM) | 0.016 (≈ 0.0411 µM) | 0.06 (≈ 0.154 µM) | 0.03 (≈ 0.077 µM) | 0.03 (≈ 0.077 µM) | 0.016 (≈ 0.0411 µM) | 1 (≈ 2.57 µM) | 0.016 (≈ 0.0411 µM) | 2 (≈ 5.14 µM) | 0.25 (≈ 0.642 µM) | 0.25 (≈ 0.642 µM) | 0.016 (≈ 0.0411 µM) | 0.25 (≈ 0.642 µM) | 0.5 (≈ 1.28 µM) | 0.25 (≈ 0.642 µM) | 0.25 (≈ 0.642 µM) | 0.125 (≈ 0.321 µM) | 2 (≈ 5.14 µM) | 0.03 (≈ 0.077 µM) | MIC [1]: 0.03 µg/mL (≈ 0.077 µM); MIC [10]: 0.06 µg/mL (≈ 0.154 µM); MIC [15]: 0.06 µg/mL (≈ 0.154 µM); MIC [21]: 0.5 µg/mL (≈ 1.28 µM); MIC [25]: 0.016 µg/mL (≈ 0.0411 µM); MIC [26]: 0.016 µg/mL (≈ 0.0411 µM); MIC [27]: 0.016 µg/mL (≈ 0.0411 µM); MIC [28]: 0.03 µg/mL (≈ 0.077 µM); MIC [29]: 0.016 µg/mL (≈ 0.0411 µM); MIC [30]: 0.016 µg/mL (≈ 0.0411 µM); MIC [31]: 0.03 µg/mL (≈ 0.077 µM); MIC [32]: 0.03 µg/mL (≈ 0.077 µM); MIC [33]: 0.03 µg/mL (≈ 0.077 µM); MIC [34]: 0.125 µg/mL (≈ 0.321 µM); MIC [35]: 0.03 µg/mL (≈ 0.077 µM); MIC [36]: 0.03 µg/mL (≈ 0.077 µM)
CC[C@H]1OC(=O)[C@H](C)C(=O)[C@H](C)[C@@H](O[C@@H]2O[C@H](C)C[C@H](N(C)C)[C@H]2O)[C@](C)(OC)C[C@@H](C)C(=O)[C@H](C)[C@H]2N(CCCCn3cnc(-c4cccnc4)c3)C(=O)O[C@]12C [TELITHROMYCIN] | 0.016 (≈ 0.0197 µM) | 0.008 (≈ 0.00985 µM) | 0.004 (≈ 0.00493 µM) | 0.016 (≈ 0.0197 µM) | 0.06 (≈ 0.0739 µM) | 0.06 (≈ 0.0739 µM) | 0.004 (≈ 0.00493 µM) | 0.06 (≈ 0.0739 µM) | 0.004 (≈ 0.00493 µM) | 0.004 (≈ 0.00493 µM) | 0.03 (≈ 0.0369 µM) | 0.004 (≈ 0.00493 µM) | 0.125 (≈ 0.154 µM) | 0.25 (≈ 0.308 µM) | 1 (≈ 1.23 µM) | > 64 | 0.5 (≈ 0.616 µM) | 0.008 (≈ 0.00985 µM) | 0.03 (≈ 0.0369 µM) | 0.06 (≈ 0.0739 µM) | MIC [37]: 0.016 µg/mL (≈ 0.0197 µM); MIC [25]: 0.016 µg/mL (≈ 0.0197 µM); MIC [38]: 0.03 µg/mL (≈ 0.0369 µM); MIC [26]: 0.25 µg/mL (≈ 0.308 µM); MIC [28]: 8 µg/mL (≈ 9.85 µM); MIC [29]: 0.03 µg/mL (≈ 0.0369 µM); MIC [31]: 0.5 µg/mL (≈ 0.616 µM); MIC [32]: 0.03 µg/mL (≈ 0.0369 µM); MIC [34]: 0.125 µg/mL (≈ 0.154 µM); MIC [35]: 0.06 µg/mL (≈ 0.0739 µM); MIC [36]: 0.25 µg/mL (≈ 0.308 µM)
